ChEMBL document CHEMBL1126904, “Inhibitors of cholesterol biosynthesis. 1. 3,5-Dihydroxy-7-(N-imidazolyl)-6-heptenoates and -heptanoates, a novel series of HMG-CoA reductase inhibitors” (J Med Chem, 1993)

Experiments:
[1] = target: T1, 3-hydroxy-3-methylglutaryl-coenzyme A reductase (Rattus norvegicus, UniProt P51639); test: Inhibitory activity against washed rat liver microsomal HMG-CoA reductase (HMGR)
T1 sequence (P51639 whole entry): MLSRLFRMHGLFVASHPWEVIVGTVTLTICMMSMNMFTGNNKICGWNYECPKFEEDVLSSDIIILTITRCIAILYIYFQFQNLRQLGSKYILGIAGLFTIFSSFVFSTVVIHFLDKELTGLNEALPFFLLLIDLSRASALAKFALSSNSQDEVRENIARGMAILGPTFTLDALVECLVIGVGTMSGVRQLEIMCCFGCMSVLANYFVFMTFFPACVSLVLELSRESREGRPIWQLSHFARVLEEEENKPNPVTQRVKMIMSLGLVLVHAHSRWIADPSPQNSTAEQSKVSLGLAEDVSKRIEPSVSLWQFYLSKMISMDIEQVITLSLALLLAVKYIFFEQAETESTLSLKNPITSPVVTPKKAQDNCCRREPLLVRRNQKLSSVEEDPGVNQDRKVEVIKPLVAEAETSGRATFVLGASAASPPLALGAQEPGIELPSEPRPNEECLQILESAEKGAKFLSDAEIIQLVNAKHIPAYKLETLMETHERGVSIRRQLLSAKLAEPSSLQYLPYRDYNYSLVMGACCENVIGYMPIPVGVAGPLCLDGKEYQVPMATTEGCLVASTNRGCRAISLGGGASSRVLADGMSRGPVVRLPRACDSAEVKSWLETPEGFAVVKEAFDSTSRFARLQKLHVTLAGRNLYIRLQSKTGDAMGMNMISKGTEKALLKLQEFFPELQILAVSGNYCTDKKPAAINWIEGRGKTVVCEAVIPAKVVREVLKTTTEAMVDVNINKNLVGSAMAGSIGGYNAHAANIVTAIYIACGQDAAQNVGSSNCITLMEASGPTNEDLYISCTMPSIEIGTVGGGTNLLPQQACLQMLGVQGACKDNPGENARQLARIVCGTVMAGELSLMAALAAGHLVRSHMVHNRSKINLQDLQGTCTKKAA
In short: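 Male Wistar rats (100–120 g) on reversed light cycle, killed at 0800 h; washed liver microsomes (10000g then 105000g spins, 4 °C) in buffer A (50 mM K phosphate pH 7.4, 250 mM NaCl, 10 mM EDTA, 1 mM DTT). Enzyme+inhibitor preincubated 10 min 37 °C; NADPH-regenerating system plus [3-14C]HMG-CoA added; HCl stop, lactonization, anion-exchange isolation of [14C]mevalonate, scintillation. Five concentrations, duplicate, ≥2 occasions; pravastatin reference.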

[2] = Partition coefficient (logD7.4); format: physicochemical; conditions: octanol/water, pH 7.4
In short: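 log D by HPLC in n-octanol–water: compound dissolved in pH 7.4 aqueous borax-phosphate buffer saturated with n-octanol, eluted through a column of n-octanol physically bonded to fractionated hyflosuperpel.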

HepG2 = test: Tested for ability to inhibit the incorporation of [14C]- acetate in to cholesterol in HepG2 cells; format: functional, cell-based; conditions: Homo sapiens
In short: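 HepG2 cells in MEM + 10% fetal calf serum to 80% confluency, switched to serum-free MEM; inhibitor and sodium [14C]acetate added together, 3 h. Saponified, petroleum ether extract; [14C]cholesterol separated by reverse-phase HPLC and measured by radioactivity flow monitor. At least five concentrations, triplicate, run twice; lovastatin standard.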

IC50 [1] [nM] | logD [2] | IC50 (HepG2) [nM] | Structure (SMILES)
700 | – | – | CC(C)c1nc(-c2ccc(F)cc2)c(-c2ccc(F)cc2)n1/C=C/[C@H](O)C[C@H](O)CC(=O)O
2000 | – | – | CC(C)c1nc(-c2ccc(F)cc2)c(-c2ccc(F)cc2)n1/C=C/[C@H](O)C[C@@H](O)CC(=O)O
29 | – | – | Cc1cccc(-c2nc(C(F)(F)F)n(CC[C@@H](O)C[C@@H](O)CC(=O)O)c2-c2ccc(F)cc2)c1
68 | – | – | COc1ccc(-c2nc(C(F)(F)F)n(CC[C@@H](O)C[C@@H](O)CC(=O)O)c2-c2ccc(F)cc2)cc1
38 | – | – | O=C(O)C[C@H](O)C[C@H](O)CCn1c(C(F)(F)F)nc(-c2ccc(F)cc2)c1-c1ccc(F)cc1
2 | 0.72 | 5.3 | CC(C)c1nc(-c2ccc(F)cc2)c(-c2ccc(F)cc2)n1/C=C/[C@@H](O)C[C@@H](O)CC(=O)O [listing 1 of 2 here]
418 | – | – | COc1ccc(-c2c(-c3ccc(F)cc3)nc(C(F)(F)F)n2CC[C@@H](O)C[C@@H](O)CC(=O)O)cc1
215 | – | – | O=C(O)C[C@H](O)C[C@H](O)CCn1c(C(F)(F)F)nc(-c2ccc(F)cc2)c1-c1cccs1
31 | – | – | O=C(O)C[C@H](O)C[C@H](O)CCn1c(C(F)(F)F)nc(-c2ccccc2)c1-c1ccc(F)cc1
38 | – | – | Cc1cc(C)cc(-c2c(-c3ccc(F)cc3)nc(C(F)(F)F)n2CC[C@@H](O)C[C@@H](O)CC(=O)O)c1
2.6 | – | – | CC(C)c1nc(-c2ccccc2)n(-c2ccc(F)cc2)c1/C=C/[C@@H](O)C[C@@H](O)CC(=O)O
30 | – | – | Cc1cc(-c2c(-c3ccc(F)cc3)nc(C(C)C)n2/C=C/[C@@H](O)C[C@@H](O)CC(=O)O)cc(C)c1F
4 | 0.86 | – | Cc1cc(F)ccc1-c1c(-c2ccc(F)cc2)nc(C(C)C)n1/C=C/[C@@H](O)C[C@@H](O)CC(=O)O
1 | -0.43 | – | CC(C)c1nc(-c2cccnc2)c(-c2ccc(F)cc2)n1/C=C/[C@@H](O)C[C@@H](O)CC(=O)O
750 | – | – | Cc1ccc(-c2c(-c3ccc(F)cc3)nc(C(F)(F)F)n2CC[C@@H](O)C[C@@H](O)CC(=O)O)cc1
56 | – | – | Cc1cc(C)cc(-c2c(-c3ccc(F)cc3)nc(C(C)C)n2/C=C/[C@@H](O)C[C@@H](O)CC(=O)O)c1
7 | – | – | CC(C)(C)c1nc(-c2ccc(F)cc2)c(-c2ccc(F)cc2)n1/C=C/[C@@H](O)C[C@@H](O)CC(=O)O
9 | – | – | CN(C)c1nc(-c2ccc(F)cc2)c(-c2ccc(F)cc2)n1/C=C/[C@@H](O)C[C@@H](O)CC(=O)O
41 | – | – | O=C(O)C[C@H](O)C[C@H](O)CCn1c(C(F)(F)F)nc(-c2ccc(F)cc2)c1-c1cccc(Cl)c1
43 | – | – | Cc1ccc(-c2nc(C(F)(F)F)n(CC[C@@H](O)C[C@@H](O)CC(=O)O)c2-c2ccc(F)cc2)cc1
> 1000 | – | – | O=C(O)C[C@H](O)C[C@H](O)CCn1c(C(F)(F)F)nc(-c2ccc(F)cc2)c1-c1cccnc1
74 | – | – | Cc1cccc(-c2c(-c3ccc(F)cc3)nc(C(F)(F)F)n2CC[C@@H](O)C[C@@H](O)CC(=O)O)c1

IC50 [1] [nM] | logD [2] | IC50 (HepG2) [nM] | Structure (SMILES)
100 | – | – | CCc1cc(-c2c(-c3ccc(F)cc3)nc(C(C)C)n2/C=C/[C@@H](O)C[C@@H](O)CC(=O)O)cc(CC)c1F
64 | – | – | O=C(O)C[C@H](O)C[C@H](O)CCn1c(C(F)(F)F)nc(-c2cccs2)c1-c1ccc(F)cc1
1 | 0.83 | – | CC(C)c1c(-c2ccc(F)cc2)nc(-c2ccc(F)cc2)n1/C=C/[C@@H](O)C[C@@H](O)CC(=O)O
316 | – | – | CC(C)c1nc(-c2ccc(F)cc2)c(-c2ccc(F)cc2)n1CC[C@@H](O)C[C@@H](O)CC(=O)O
2 | -0.6 | – | CC(C)c1nc(-c2cccc(S(C)(=O)=O)c2)c(-c2ccc(F)cc2)n1/C=C/[C@@H](O)C[C@@H](O)CC(=O)O
201 | – | – | O=C(O)C[C@H](O)C[C@H](O)CCn1c(C(F)(F)F)nc(-c2ccc(F)cc2)c1-c1ccccc1
135 | – | – | COc1cccc(-c2c(-c3ccc(F)cc3)nc(C(F)(F)F)n2CC[C@@H](O)C[C@@H](O)CC(=O)O)c1
2 | 2.27 | 0.9 | Cc1cc(-c2nc(C(C)C)n(/C=C/[C@@H](O)C[C@@H](O)CC(=O)O)c2-c2ccc(F)cc2)cc(C)c1Cl
32 | – | – | Cc1cc(-c2nc(C(F)(F)F)n(CC[C@@H](O)C[C@@H](O)CC(=O)O)c2-c2ccc(F)cc2)cc(C)c1F
200 | – | – | O=C(O)C[C@H](O)C[C@H](O)CCn1c(C(F)(F)F)nc(-c2ccc(C(F)(F)F)cc2)c1-c1ccc(F)cc1
17 | – | – | O=C(O)C[C@H](O)C[C@H](O)CCn1c(C(F)(F)F)nc(-c2cccc(Cl)c2)c1-c1ccc(F)cc1
8 | – | – | CC(C)c1nc(-c2ccc(F)cc2)c(-c2cccc(Cl)c2)n1/C=C/[C@@H](O)C[C@@H](O)CC(=O)O
22 | – | – | CC(C)c1nc(-c2ccc(F)cc2)c(-c2cc(Cl)cc(Cl)c2)n1/C=C/[C@@H](O)C[C@@H](O)CC(=O)O
13 | 0.73 | 15.8 | O=C(O)C[C@H](O)C[C@H](O)/C=C/n1c(C(F)(F)F)nc(-c2ccc(F)cc2)c1-c1ccc(F)cc1
> 1000 | – | – | O=C(O)C[C@H](O)C[C@H](O)CCn1c(C(F)(F)F)nc(-c2ccc(F)cc2)c1-c1ccc(C(F)(F)F)cc1
24 | – | – | Cc1cc(C)cc(-c2nc(C(F)(F)F)n(CC[C@@H](O)C[C@@H](O)CC(=O)O)c2-c2ccc(F)cc2)c1
31 | – | – | Cc1cc(-c2c(-c3ccc(F)cc3)nc(C(F)(F)F)n2CC[C@@H](O)C[C@@H](O)CC(=O)O)cc(C)c1F
1 | – | 2.5 | CC(C)c1nc(-c2ccc(F)cc2)c(-c2ccc(F)cc2)n1/C=C/[C@@H](O)C[C@@H](O)CC(=O)O [listing 2 of 2 here]
66 | – | – | O=C(O)C[C@H](O)C[C@H](O)CCn1c(C(F)(F)F)nc(-c2cccnc2)c1-c1ccc(F)cc1
3 | -0.05 | – | CNc1cccc(-c2nc(C(C)C)n(/C=C/[C@@H](O)C[C@@H](O)CC(=O)O)c2-c2ccc(F)cc2)c1
20 | – | – | COc1cccc(-c2nc(C(F)(F)F)n(CC[C@@H](O)C[C@@H](O)CC(=O)O)c2-c2ccc(F)cc2)c1
> 100 | – | – | Cc1nc(-c2ccc(F)cc2)c(-c2ccc(F)cc2)n1/C=C/[C@@H](O)C[C@@H](O)CC(=O)O
